Experimental data reported in ChEMBL document CHEMBL4725355, “Design, Synthesis, and Preclinical Evaluation of 3-Methyl-6-(5-thiophenyl)-1,3-dihydro-imidazo[4,5-b]pyridin-2-ones as Selective GluN2B Negative Allosteric Modulators for the Treatment of Mood Disorders” (J Med Chem, 2020).
Converted amounts (≈) assume the structure as drawn.

Columns and labels:
[1] = Negative allosteric modulation of human GluN1a/GluN2A receptor expressed in CHO cells assessed as inhibition of glutamate and glycine-induced calcium flux preincubated for 5 mins followed by glutamate and glycine addition and measured after 5 mins by calcium 5 dye based FLIPR assay; type: cell-based
Outline: (§1)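 Tet-On CHO T-Rex cells expressing hGluN1a with GluN2A, 2B, 2C or 2D, plated at 20,000 cells/well and induced 24 h before the assay in the presence of ketamine. Cells loaded 1 h at room temperature with Calcium 5 dye, pH 7.4 HEPES buffer. Compound added 5 min, then glutamate (~EC80) plus 10 µM glycine for 5 min; FLIPR fluorescence normalized to control wells. Three independent runs in duplicate (two for some).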

[2] = Negative allosteric modulation of human GluN1a/GluN2C receptor expressed in CHO cells assessed as inhibition of glutamate and glycine-induced calcium flux preincubated for 5 mins followed by glutamate and glycine addition and measured after 5 mins by calcium 5 dye based FLIPR assay; type: cell-based; outline: as §1
[3] = Negative allosteric modulation of human GluN1a/GluN2D receptor expressed in CHO cells assessed as inhibition of glutamate and glycine-induced calcium flux preincubated for 5 mins followed by glutamate and glycine addition and measured after 5 mins by calcium 5 dye based FLIPR assay; type: cell-based; outline: as §1
[4] = Solubility of compound in phosphate buffer at pH 2 measured after 3 days; type: physicochemical; conditions: time 3 day
Outline: (§2)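 Solubility in aqueous buffer at pH 2 and pH 7, and in simulated gastric and intestinal fluids.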

[5] = Solubility of compound in phosphate buffer at pH 7 measured after 3 days; type: physicochemical; conditions: time 3 day; outline: as §2
[6] = Protein binding in human plasma at 1 uM after 6 hrs by equilibrium dialysis method; type: ADME, cell-free; conditions: read-out: PPB (converted)
[7] = molecular target: Voltage-gated inwardly rectifying potassium channel KCNH2 (Homo sapiens, UniProt Q12809); assay: Inhibition of human ERG expressed in CHO cells measured after 5 mins by Qpatch method; type: cell-based
Outline: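 CHO cells stably expressing hERG, whole-cell QPatch. Vehicle applied 5 min, then 0.3, 3.0, 10 and 30 µM in rising order, each concentration applied twice. Current measured after 5 min as the average of 3 voltage pulses; block taken relative to vehicle pretreatment, mean ± SEM.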

[8] = Negative allosteric modulation of human GluN1a/GluN2B receptor expressed in CHO cells assessed as inhibition of glutamate and glycine-induced calcium flux preincubated for 5 mins followed by glutamate and glycine addition and measured after 5 mins by calcium 5 dye based FLIPR assay; type: cell-based; outline: as §1
[9] = Efflux ratio of apparent permeability across basolateral to apical side over apical to basolateral side in MDCK-MDR1 cells at 5 uM measured after 60 mins by LC-MS/MS analysis; type: ADME, cell-based, Canis lupus familiaris; conditions: dog
Outline: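 MDCK-MDR1 cells, passages 6-30, seeded at 3.4×10^5 cells/cm² and cultured 3 days. Test compound at 5 µM final (1% DMSO) in HBSS, pH 7.4, applied to the donor side. A→B and B→A runs at 37 °C for 60 min, in duplicate, quantified by LC/MS/MS. Efflux ratio taken as B-A/A-B; monolayer integrity checked by lucifer yellow.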

[10] = Displacement of 3-[3H] 1-(azetidin-1-yl)-2-[6-(4-fluoro-3-methyl-phenyl)pyrrolo[3,2-b]pyridin-1-yl]ethanone from GluN1a/GluN2B receptor in rat cortex membranes measured after 2 hrs by liquid scintillation counting method; type: cell membranes
Outline: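 Rat adult cortex was homogenized in 50 mM Tris pH 7.4, and membranes were washed by centrifugation. Membranes were incubated with the [3H] pyrrolopyridine tracer and test compound for 2 h at room temperature with shaking. Non-specific binding was defined with 10 µM CP-101,606. Bound tracer was separated by filtration on PEI-soaked GF/B filters and counted by liquid scintillation. Ki was obtained from a competition fit using tracer Kd; three independent runs in duplicate.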

[11] = Metabolic stability in human liver microsomes assessed as extraction ratio at 1 uM after 5 to 60 mins in presence of NADPH by LC-MS/MS analysis; type: ADME, Microsome; conditions: time 5-60 min, read-out: ERH
Outline: (§3)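 Human and rat liver microsomes, run in duplicate; stability reported as microsomal extraction ratio.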

[12] = Metabolic stability in rat liver microsomes assessed as extraction ratio at 1 uM after 5 to 60 mins in presence of NADPH by LC-MS/MS analysis; type: ADME, Microsome; conditions: time 5-60 min, read-out: ERH; outline: as §3
[13] = Stability of compound in phosphate buffer at pH 2 assessed as drug decomposition measured after 24 h; conditions: pH 2, 24 h
[14] = Stability of compound in phosphate buffer at pH 7 assessed as drug decomposition measured after 24 h; conditions: pH 7, 24 h
[15] = Clearance in Sprague-Dawley rat at 0.5 mg/kg, iv using 30% SBE-beta-CD formulation by LC-MS/MS analysis; type: ADME, organism-based; conditions: in vivo
Outline: (§4)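 Rat IV/PO PK at 0.5 mg/kg IV and 2.5 mg/kg PO, dosed in 30% SBE-β-CD, n=3.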

[16] = Volume of distribution at steady state in Sprague-Dawley rat at 0.5 mg/kg, iv or 2.5 mg/kg, po using 30% SBE-beta-CD formulation by LC-MS/MS analysis; type: ADME, organism-based; conditions: in vivo, read-out: Vdss
Outline: (§5)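 Rat PK at 0.5 mg/kg i.v. and 2.5 mg/kg p.o., vehicle 30% SBE-β-CD. n=3, values given as mean ± SD.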

[17] = Half life in Sprague-Dawley rat at 0.5 mg/kg, iv or 2.5 mg/kg, po using 30% SBE-beta-CD formulation by LC-MS/MS analysis; type: ADME, organism-based; conditions: in vivo
Outline: (§6)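 Rats dosed 0.5 mg/kg i.v. and 2.5 mg/kg p.o., n=3 ± SD. Default vehicle is 20% HP-β-CD; one PK set used 1:1 PEG400/water and another 30% SBE-β-CD.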

[18] = Cmax in Sprague-Dawley rat at 0.5 mg/kg, iv or 2.5 mg/kg, po using 30% SBE-beta-CD formulation by LC-MS/MS analysis; type: ADME, organism-based; design: dose 2.5 mg/kg; conditions: in vivo; outline: as §4
[19] = AUC (infinity) in Sprague-Dawley rat at 0.5 mg/kg, iv or 2.5 mg/kg, po using 30% SBE-beta-CD formulation by LC-MS/MS analysis; type: ADME, organism-based; design: dose 2.5 mg/kg; conditions: in vivo; outline: as §4
[20] = Tmax in Sprague-Dawley rat at 0.5 mg/kg, iv or 2.5 mg/kg, po using 30% SBE-beta-CD formulation by LC-MS/MS analysis; type: ADME, organism-based; conditions: in vivo; outline: as §5
[21] = Oral bioavailability in Sprague-Dawley rat at 2.5 mg/kg using 30% SBE-beta-CD formulation by LC-MS/MS analysis; type: ADME, organism-based; conditions: in vivo; outline: as §6
[22] = Ex vivo receptor occupancy at GluN2B in Sprague-Dawley rat assessed as 3-[3H] 1-(azetidin-1-yl)-2-[6-(4-fluoro-3-methyl-phenyl)pyrrolo[3,2-b]pyridin-1-yl]-ethanone labelling at 3 mg/kg, po measured after 0.5 hrs by autoradiography; type: functional
Outline: (§7)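 Rats dosed orally at 3 mg/kg in 20% HP-β-CD; brains taken at 0.5, 2 and 6 h. Ex vivo autoradiography of brain slices with the ³H pyrrolo[3,2-b]pyridine GluN2B tracer. Labelling expressed relative to matching brain areas of vehicle-treated animals; n=2, ± SEM.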

[23] = Ex vivo receptor occupancy at GluN2B in Sprague-Dawley rat assessed as 3-[3H] 1-(azetidin-1-yl)-2-[6-(4-fluoro-3-methyl-phenyl)pyrrolo[3,2-b]pyridin-1-yl]-ethanone labelling at 3 mg/kg, po measured after 2 hrs by autoradiography; type: functional; outline: as §7
[24] = Ex vivo receptor occupancy at GluN2B in Sprague-Dawley rat assessed as 3-[3H] 1-(azetidin-1-yl)-2-[6-(4-fluoro-3-methyl-phenyl)pyrrolo[3,2-b]pyridin-1-yl]-ethanone labelling at 3 mg/kg, po measured after 6 hrs by autoradiography; type: functional; outline: as §7
[25] = Cmax in Sprague-Dawley rat brain at 3 mg/kg, po after 2 hrs by LC-MS/MS analysis; type: ADME, organism-based; design: route oral, dose 3 mg/kg, time 2 hrs
Outline: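 Oral dose of 3 mg/kg in 20% HP-β-CD to rats. Brain concentration was measured alongside ex vivo GluN2B occupancy over a 6 h time course (0.5, 2 and 6 h), n=2.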

[26] = Tmax in Sprague-Dawley rat brain at 3 mg/kg, po by LC-MS/MS analysis; type: ADME, organism-based
Outline: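 Rats dosed orally at 3 mg/kg in 20% HP-β-CD. Brain concentrations were measured over a 6 h time course (0.5, 2, 6 h) alongside ex vivo GluN2B occupancy, n=2.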

[27] = Clearance in Sprague-Dawley rat at 0.5 mg/kg, iv using 20% HP-beta-CD formulation by LC-MS/MS analysis; type: ADME, organism-based; conditions: in vivo
Outline: (§8)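 Rat PK with IV and PO dosing, n=3. The usual doses were 0.5 mg/kg IV and 2.5 mg/kg PO in 20% HP-β-CD. One compound was instead given at 0.1 mg/kg IV and 0.5 mg/kg PO.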

[28] = Volume of distribution at steady state in Sprague-Dawley rat at 0.5 mg/kg, iv or 2.5 mg/kg, po using 20% HP-beta-CD formulation by LC-MS/MS analysis; type: ADME, organism-based; conditions: in vivo, read-out: Vdss
Outline: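 Rat PK at 0.5 mg/kg i.v. and 2.5 mg/kg p.o., vehicle 20% HP-β-CD. n=3, values given as mean ± SD.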

[29] = Half life in Sprague-Dawley rat at 0.5 mg/kg, iv or 2.5 mg/kg, po using 20% HP-beta-CD formulation by LC-MS/MS analysis; type: ADME, organism-based; conditions: in vivo; outline: as §6
[30] = Cmax in Sprague-Dawley rat at 0.5 mg/kg, iv or 2.5 mg/kg, po using 20% HP-beta-CD formulation by LC-MS/MS analysis; type: ADME, organism-based; design: dose 2.5 mg/kg; conditions: in vivo; outline: as §8
[31] = Oral bioavailability in Sprague-Dawley rat at 2.5 mg/kg using 20% HP-beta-CD formulation by LC-MS/MS analysis; type: ADME, organism-based; conditions: in vivo; outline: as §6

Voltage-gated inwardly rectifying potassium channel KCNH2, sequence (Q12809 whole entry): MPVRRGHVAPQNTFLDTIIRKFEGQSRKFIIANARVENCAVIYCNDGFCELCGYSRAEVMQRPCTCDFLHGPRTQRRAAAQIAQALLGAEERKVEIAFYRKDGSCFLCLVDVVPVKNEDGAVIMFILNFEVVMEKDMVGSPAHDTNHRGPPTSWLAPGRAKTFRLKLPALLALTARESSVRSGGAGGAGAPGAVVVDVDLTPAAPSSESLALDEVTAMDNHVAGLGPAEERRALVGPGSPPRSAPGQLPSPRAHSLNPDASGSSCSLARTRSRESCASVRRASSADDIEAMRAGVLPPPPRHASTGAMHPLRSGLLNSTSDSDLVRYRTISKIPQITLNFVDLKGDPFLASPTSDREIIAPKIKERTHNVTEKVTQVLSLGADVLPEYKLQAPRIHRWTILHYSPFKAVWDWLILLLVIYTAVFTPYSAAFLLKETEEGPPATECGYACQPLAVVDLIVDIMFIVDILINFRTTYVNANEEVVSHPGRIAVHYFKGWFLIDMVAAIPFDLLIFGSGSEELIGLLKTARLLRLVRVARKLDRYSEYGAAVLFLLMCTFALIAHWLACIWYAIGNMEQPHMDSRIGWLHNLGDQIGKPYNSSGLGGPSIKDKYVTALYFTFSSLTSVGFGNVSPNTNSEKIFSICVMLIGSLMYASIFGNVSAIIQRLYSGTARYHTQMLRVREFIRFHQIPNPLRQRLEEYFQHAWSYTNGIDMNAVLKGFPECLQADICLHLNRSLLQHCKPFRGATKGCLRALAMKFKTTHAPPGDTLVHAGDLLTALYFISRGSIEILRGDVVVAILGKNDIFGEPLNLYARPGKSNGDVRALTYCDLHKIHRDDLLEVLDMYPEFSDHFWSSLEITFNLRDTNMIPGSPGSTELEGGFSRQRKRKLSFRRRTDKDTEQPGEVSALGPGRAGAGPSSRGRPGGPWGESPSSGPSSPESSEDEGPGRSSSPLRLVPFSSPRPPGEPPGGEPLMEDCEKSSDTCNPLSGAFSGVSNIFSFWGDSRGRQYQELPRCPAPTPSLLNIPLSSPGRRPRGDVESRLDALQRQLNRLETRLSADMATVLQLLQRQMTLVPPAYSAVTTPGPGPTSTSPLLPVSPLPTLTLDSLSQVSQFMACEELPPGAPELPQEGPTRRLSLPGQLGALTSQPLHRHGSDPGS

Structure (SMILES)	solubility at 72 h [4] [µM]	solubility at 72 h [5] [µM]	IC50 [7] [µM]	IC50 [8] [nM]	efflux ratio at 1 h, 5 µM [9]	Ki [10] [nM]	hepatic extraction ratio at 1 µM [11]	hepatic extraction ratio at 1 µM [12]	other results
O=C(Cn1c(=O)[nH]c2ncc(-c3cccc(C(F)(F)F)c3)cc21)NC1CC1	< 4	< 4	> 10						IC50 [1]: > 10 µM; IC50 [2]: > 10 µM; IC50 [3]: > 10 µM; fraction unbound at 6 h, 1 µM [6]: 0.004
Cn1c(=O)n(CC(=O)N2CC(F)C2)c2cc(-c3cccc(C(F)(F)F)c3)cnc21	17 (≈ 6.94 µg/mL)	16 (≈ 6.53 µg/mL)	> 10	118	7	25	< 0.3	< 0.2	
Cn1c(=O)n(CC(=O)N2CCC2)c2cc(-c3cc(C(F)F)cs3)cnc21			> 10	79	9.1	59	< 0.3	0.52	Stabilty [13]: Unstable; Stabilty [14]: Unstable
Cn1c(=O)n(CC(=O)N2CCC2)c2cc(-c3cccc(C(F)(F)F)c3)cnc21	19 (≈ 7.42 µg/mL)	23 (≈ 8.98 µg/mL)	> 10	97	9	19	< 0.3	< 0.2	fraction unbound at 6 h, 1 µM [6]: 0.052
Cn1c(=O)n(CC(=O)N2CCC2)c2cc(-c3ccc(C(F)F)s3)cnc21			> 10	6	5.8	19	0.46	0.58	Stabilty [13]: Unstable; Stabilty [14]: Unstable
Cn1c(=O)n(CC(=O)N2CCC2)c2cc(-c3ccc(C4CC4)s3)cnc21			> 10	81		63			
Cn1c(=O)n(CC(=O)N2CC(F)C2)c2cc(-c3ccc(C(F)(F)F)s3)cnc21	< 4	< 4	> 10	71	3.7	21	< 0.3	0.17	clearance [15]: 20 mL/min/kg; Vd [16]: 0.9 L/kg; half-life [17]: 54 min; Cmax [18]: 1000 ng/mL; AUC(0-inf) [19]: 3610 ng·h/mL; Tmax [20]: 1 h; bioavailability [21]: 109%; Occ [22]: 74%; Occ [23]: 71%; Occ [24]: 24%; Cmax [25]: 728 ng/g; Tmax [26]: 2 h
CN(C)C(=O)Cn1c(=O)n(C)c2ncc(-c3cccc(C(F)(F)F)c3)cc21	6 (≈ 2.27 µg/mL)	6 (≈ 2.27 µg/mL)	> 10	47	7	19	0.38	0.31	
Cc1csc(-c2cnc3c(c2)n(CC(=O)N(C)C)c(=O)n3C)c1	31 (≈ 10.2 µg/mL)	25 (≈ 8.26 µg/mL)	> 10	216	3.5	270	0.59	0.82	
Cc1ccc(-c2cnc3c(c2)n(CC(=O)N2CCC2)c(=O)n3C)s1	39 (≈ 13.4 µg/mL)	48 (≈ 16.4 µg/mL)	> 10	25	3.2	44	0.56	0.78	clearance [27]: 114 mL/min/kg; Vd [28]: 1.1 L/kg; half-life [29]: 12 min; Cmax [30]: 6 ng/mL; bioavailability [31]: 1%
